Measured values pooled from the literature.
Each line is one published result; the experiments were not run side by side.
Action: inhibitor
PARP2: Poly [ADP-ribose] polymerase 2 (PARP2, Homo sapiens, UniProt Q9UGN5)
CDK2: Cyclin-dependent kinase 2 (CDK2, Homo sapiens, UniProt P24941)

The IC50 of `CCCCCn1nnc2c3ccc(F)cc3c(=O)[nH]c21` is reported as greater than 10000 nM (PARP2; enzyme activity).
With `CCNc1ccc(C(N)=O)cn1` the IC50 was greater than 31600 nM (Nicotinamide N-methyltransferase (NNMT, Homo sapiens, UniProt P40261); enzyme activity in cells).
For `Cn1cc(C2=C(c3cn(CCCSC(=N)N)c4ccccc34)C(=O)NC2=O)c2ccccc21`, the IC50 was 644 nM (Serine/threonine-protein kinase VRK1 (VRK1, Homo sapiens, UniProt Q99986); enzyme activity).
`CN(C)CCNC(=O)c1ccc(-c2nc3ccc4[nH]ncc4c3c3c2CC(F)(F)CC3)cc1` gave an IC50 of 109 nM (CDK2; enzyme activity).
`Cc1cc(O)c(-c2ccc([C@@H](C)CN(C)C)cc2)c2c1[nH]c(=O)c1sccc12` gave an IC50 of greater than 1000 nM (Cyclin-dependent kinase 8, with cyclin C (CDK8, Homo sapiens, UniProt P49336); enzyme activity).
`O=c1[nH]c2c(nnn2Cc2ccccc2)c2ccc(F)cc12` has an IC50 of greater than 10000 nM (PARP2; enzyme activity).
For `CC(=O)N1C(=O)NC(C)=C(C(=O)OCc2ccccc2)C1c1cccc([N+](=O)[O-])c1` (racemic), the IC50 was 2600 nM (Voltage-dependent L-type calcium channel subunit alpha-1C (Cacna1c, Rattus norvegicus, UniProt P22002); ion current, patch clamp).
The IC50 of `CC(=O)C(=O)N(CC(C)C)NC(=O)[C@H](Cc1ccccc1)NC(=O)[C@H](CC(C)C)NC(=O)[C@H](CCc1ccccc1)NC(=O)OCc1ccccc1` is reported as 31500 nM (Cathepsin B (CTSB, Homo sapiens, UniProt P07858); enzyme activity, fluorescence; pH 6).
`CN(C)CCNC(=O)c1ccc(-c2nc3ccc4[nH]ncc4c3c3c2CCCCC3)cn1` gave an IC50 of 210 nM (CDK2; enzyme activity).
`O=c1[nH]c2c(nnn2Cc2ccc(C(F)(F)F)cc2)c2ccc(F)cc12` has an IC50 of greater than 10000 nM (PARP2; enzyme activity).
For `CN(C)CCNC(=O)c1ccc(-c2nc3ccc4[nH]ncc4c3c3c2CC(C)(C)CC3)cc1`, the IC50 was 145 nM (CDK2; enzyme activity).
With `O=c1[nH]c(=O)c(Cc2cccc(C(F)(F)F)c2)c([C@H]2CC[C@H](c3ccccc3)CC2)[nH]1` the IC50 was greater than 8000 nM (Multidrug and toxin extrusion protein 1 (SLC47A1, Homo sapiens, UniProt Q96FL8); transporter uptake).
